Values belong to the molecule of their own block, whether it stands above or below them. Activity calls are given as the source filed them. No cut-off for these calls is given here.
Legend:
MCF7 [1] = assay: Cell cycle arrest in human MCF7 cells assessed as increase in cell population at G2/M phase at 10 uM after 48 hrs by flow cytometry; type: functional, cell-based
Method in brief: (§1)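 Cells seeded in 6-well plates at 1∙10⁶ (NB4) or 0.45∙10⁶ (A549, MCF-7) per well. Treated for 48 h at 10 (NB4, MCF-7), 20 and 30 (A549), or, for NB4, a lower 5; DMSO solvent control. Cell cycle phase distribution and sub-G1 measured by flow cytometry. Mean of two independent experiments.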

A549 [2] = assay: Antiproliferative activity against human A549 cells assessed as cell growth inhibition after 48 hrs by XTT assay; type: functional, cell-based; details: A549, 48 h
Method in brief: (§2)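 NB4 grown in RPMI 1640 with 10% FBS and penicillin/streptomycin, A549 and MCF-7 in DMEM, all at 37 °C and 5% CO2. Cells seeded at 1.5∙10⁴ (NB4) or 1.0∙10⁴ (A549, MCF-7) per well. Adherent lines dosed 24 h after plating, NB4 shortly after. Triplicate concentrations from 0.1 to 100, DMSO control at 0.5% v/v. After 48 h exposure, XTT added for 2 h. A450 minus A690 read, GI50 reported with SE.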

NB-4 [3] = assay: Induction of cell death in human NB4 cells assessed as elevated sub-G1 population at 10 uM after 48 hrs by flow cytometry; type: functional, cell-based; method in brief: as §1
MCF7 [4] = assay: Cell cycle arrest in human MCF7 cells assessed as increase in cell population at S phase at 10 uM after 48 hrs by flow cytometry; type: functional, cell-based; method in brief: as §1
[5] = Cell cycle arrest in human NB4 cells assessed as increase in cell population at G2/M phase at 5 uM after 48 hrs by flow cytometry; type: functional, cell-based; details: NB-4; method in brief: as §1
MCF7 [6] = assay: Antiproliferative activity against human MCF7 cells assessed as cell growth inhibition after 48 hrs by XTT assay; type: functional, cell-based; details: MCF7, 48 h; method in brief: as §2
[7] = Antiproliferative activity against human NB4 cells assessed as cell growth inhibition after 48 hrs by XTT assay; type: functional, cell-based; details: NB-4, 48 h; method in brief: as §2
[8] = Induction of apoptosis in human NB4 cells assessed as cell death; type: functional, NB-4
Method in brief: (§3)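 NB4 acute promyelocytic leukemia cells were grown in RPMI 1640 + GlutaMAX with 10% FBS and penicillin/streptomycin at 37 °C under 5% CO₂. Cells were seeded in 6-well plates at 1∙10⁶ per well and treated for 24 and 48 h; DMSO served as the solvent control. Apoptotic cells were quantified by annexin V binding. Values are the mean of two independent experiments.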

[9] = Cell cycle arrest in human NB4 cells assessed as increase in cell population at S phase at 5 uM after 48 hrs by flow cytometry; type: functional, cell-based; details: NB-4; method in brief: as §1
MCF7 [10] = assay: Induction of apoptosis in human MCF7 cells at 10 uM after 24 to 48 hrs by annexin V binding assay; type: functional, cell-based
Method in brief: (§4)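 Cells seeded in 6-well plates at 1∙10⁶ (NB4) or 0.45∙10⁶ (A549, MCF-7) per well. Treated at 5 (NB4), 20 and 30 (A549) or 10 (MCF-7). Apoptotic cell percentage measured by annexin V binding after 24 and 48 h. Mean of two independent experiments.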

NB-4 [11] = assay: Acceleration of RA-induced granulocytic differentiation in human NB4 cells in presence of all-trans retinoic acid relative to control; type: functional
[12] = Induction of apoptosis in human NB4 cells assessed as cell death at 5 uM after 24 hrs by annexin V binding assay; type: functional, NB-4; method in brief: as §3
A549 [13] = assay: Cell cycle arrest in human A549 cells assessed as increase in cell population at S phase at 30 uM after 48 hrs by flow cytometry; type: functional, cell-based; method in brief: as §1
A549 [14] = assay: Cell cycle arrest in human A549 cells assessed as slight increase in cell accumulation at G2/M phase at 20 uM after 48 hrs by flow cytometry; type: functional, cell-based; method in brief: as §1
A549 [15] = assay: Cell cycle arrest in human A549 cells assessed as slight increase in cell population at S phase at 20 uM after 48 hrs by flow cytometry; type: functional, cell-based; method in brief: as §1
A549 [16] = assay: Induction of apoptosis in human A549 cells at 20 to 30 uM after 24 to 48 hrs by annexin V binding assay; type: functional, cell-based; method in brief: as §4
[17] = Cell cycle arrest in human NB4 cells assessed as accumulation of cells at G0/G1 phase at 1 uM after 24 hrs by flow cytometry in presence of 1 uM all-trans retinoic acid; type: functional, cell-based; details: NB-4
[18] = Cell cycle arrest in human NB4 cells assessed as increase in cell population at G0/G1 phase at 5 uM after 48 hrs by flow cytometry; type: functional, cell-based; details: NB-4; method in brief: as §1
NB-4 [19] = assay: Antiproliferative activity against human NB4 cells assessed as decrease in cell viability at 1uM in presence of 1 uM all-trans retinoic acid after 96 hrs by trypan blue exclusion test; type: functional, cell-based
Method in brief: (§5)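 Log-phase NB4 cells at 0.5 × 10⁶ cells/ml were exposed to test agent alone or combined with 1 µM retinoic acid for 24, 48, 72 and 96 h. At each time point, aliquots were stained with 0.2% trypan blue, and viable and dead cells were counted on a hematocytometer.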

NB-4 [20] = assay: Acceleration of RA-induced granulocytic differentiation in human NB4 cells at 1 uM after 24 to 96 hrs by NBT assay in presence of 1 uM all-trans retinoic acid relative to control; type: functional
Method in brief: (§6)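 NB4 cells were treated with agent, 1 µM retinoic acid, or both, for 24–96 h. Differentiation was scored as reduction of NBT to formazan after PMA stimulation. NBT-positive cells were counted in 5 non-overlapping fields at ×400 and averaged per field. Three independent experiments; mean ± SD.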

NB-4 [21] = assay: Induction of granulocytic differentiation in human NB4 cells at 1 uM after 24 to 96 hrs by NBT assay; type: functional, cell-based; method in brief: as §6
[22] = Cell cycle arrest at G0/G1 phase in human NB4 cells at 1 uM by flow cytometry; type: functional, cell-based; details: NB-4
NB-4 [23] = assay: Induction of granulocytic differentiation in human NB4 cells at 1 uM after 48 hrs by CD11b assay (reference value: 8.5%); type: functional
NB-4 [24] = assay: Induction of apoptosis in human NB4 cells at 5 uM after 24 to 48 hrs by annexin V binding assay; type: functional, cell-based; method in brief: as §4
NB-4 [25] = assay: Acceleration of RA-induced granulocytic differentiation in human NB4 cells at 1 uM after 48 hrs by CD11b assay in presence of 1 uM all-trans retinoic acid (reference value: 79.9%); type: functional
NB-4 [26] = assay: Antiproliferative activity against human NB4 cells assessed as decrease in cell viability at 1 uM after 96 hrs by trypan blue exclusion test; type: functional, cell-based; method in brief: as §5

- IC50 (A549 [2]): 23.8 µM
- IC50 (MCF7 [6]): 11 µM
Structure (SMILES): C=C(C(=O)c1ccc(OC)cc1)C(O)c1ccc([N+](=O)[O-])cc1 (stereo not given)
- Activity (MCF7 [1]): Active
- Activity (NB-4 [3]): Active
- Activity (MCF7 [4]): Active
- Activity [5]: Active
- IC50 [7]: 5.4 µM

Structure (SMILES): COc1cccc2c1C(=O)c1c(O)c3c(c(O)c1C2=O)C[C@@](O)(C(=O)CO)C[C@@H]3O[C@H]1C[C@H](N)[C@H](O)[C@H](C)O1 [DOXORUBICIN]
- Activity [8]: 80%

- IC50 (A549 [2]): 22 µM
- IC50 (MCF7 [6]): 4.3 µM
Structure (SMILES): CCN(CC)C/C(=C\c1ccc([N+](=O)[O-])cc1)C(=O)c1ccc(OC)cc1
- Activity (MCF7 [1]): Active
- Activity [9]: Active
- Activity (NB-4 [3]): Active
- Activity (MCF7 [4]): Active
- Activity (MCF7 [10]): Active
- IC50 [7]: 1.2 µM

Structure (SMILES): O=C(/C=C/c1cccc(S(=O)(=O)Nc2ccccc2)c1)NO [BELINOSTAT]
- Activity [8]: 20%
- Activity (NB-4 [11]): 13%

Structure (SMILES): COc1cc2nc(N3CCCN(C)CC3)nc(NC3CCN(Cc4ccccc4)CC3)c2cc1OC
- Activity (NB-4 [11]): 10%

Structure (SMILES): CC(=O)OC/C(=C\c1ccccc1F)C(=O)c1ccccc1
- IC50 (A549 [2]): 68.7 µM
- Activity [12]: >50%
- Activity [9]: Active
- Activity (NB-4 [3]): Active
- IC50 (MCF7 [6]): 14.6 µM
- IC50 [7]: 5.8 µM

Structure (SMILES): C=C(C(=O)c1ccc(OC)cc1)C(OC(C)=O)c1ccc(Cl)cc1Cl (stereo not given)
- Activity (A549 [13]): Active
- Activity (MCF7 [1]): Active
- IC50 (A549 [2]): 17.6 µM
- Activity (A549 [14]): Active
- Activity [12]: >50%
- Activity (A549 [15]): Active
- Activity [9]: Active
- Activity (NB-4 [3]): Active
- Activity (MCF7 [4]): Active
- IC50 (MCF7 [6]): 8.3 µM
- IC50 [7]: 5.4 µM
- Activity (A549 [16]): Active

Structure (SMILES): O=[As][As+](=O)[O-] (stereo not given) [ARSENIC TRIOXIDE]
- Activity [8]: 27%

- IC50 (A549 [2]): > 100 µM
- IC50 (MCF7 [6]): > 100 µM
Structure (SMILES): COc1ccc(C(=O)/C(=C/c2ccc([N+](=O)[O-])cc2)CC(C)C)cc1
- Activity [17]: 18.2%
- Activity [18]: Active
- Activity (NB-4 [19]): Active
- Activity (NB-4 [20]): 8%
- Activity (NB-4 [3]): Active
- Activity (NB-4 [21]): inactive
- Activity [22]: inactive
- Activity (NB-4 [23]): 9.5%
- Activity (NB-4 [24]): inactive
- IC50 [7]: 0.6 µM
- Activity (NB-4 [25]): 87.9%
- inhibition (NB-4 [26]): Active

- IC50 (A549 [2]): > 100 µM
- IC50 (MCF7 [6]): > 100 µM
Structure (SMILES): C=C(C/C(=C\c1ccc(OC(=O)c2ccccc2)cc1)C(=O)c1ccc(OC)cc1)C(=O)c1ccc(OC)cc1
- Activity (NB-4 [3]): Active
- Activity [5]: Active
- IC50 [7]: 6.7 µM

Structure (SMILES): C=C(C(=O)c1ccc(OC)cc1OC)C(OC(C)=O)c1ccc([N+](=O)[O-])cc1 (stereo not given)
- IC50 (A549 [2]): 43.5 µM
- Activity [12]: >50%
- Activity [9]: Active
- Activity (NB-4 [3]): Active
- IC50 (MCF7 [6]): 10.4 µM
- IC50 [7]: 5 µM

Structure (SMILES): CC1=C(/C=C/C(C)=C/C=C/C(C)=C/C(=O)O)C(C)(C)CCC1
- Activity [22]: 17.3%
- Activity (NB-4 [26]): Active

Source: ChEMBL document CHEMBL3421532, “Synthesis and antiproliferative activity of α-branched α,β-unsaturated ketones in human hematological and solid cancer cell lines” (Eur J Med Chem, 2015)
